Source: ChEMBL document CHEMBL2169863, “Discovery, structure-activity relationship, and biological evaluation of noninhibitory small molecule chaperones of glucocerebrosidase” (J Med Chem, 2012)
Active and inactive are the calls of the source.

Assays:
[1] = molecular target: Lysosomal alpha-glucosidase (Homo sapiens) (UniProt P10253); experiment: Activation of alpha-glucosidase using 4-MU-alpha-glucose as substrate
[2] = tested on: T1, Lysosomal acid glucosylceramidase (Homo sapiens), P04062 [N409S]; experiment: Activation of glucocerebrosidase N370S mutant in Gaucher patient spleen homogenates using 4-methylumbelliferone-Glc as substrate assessed as half-maximal activation concentration incubated for 5 mins prior to substrate addition measured after 30 to 45 mins by fluorimetric analysis; format: tissue-based
T1 sequence (whole entry): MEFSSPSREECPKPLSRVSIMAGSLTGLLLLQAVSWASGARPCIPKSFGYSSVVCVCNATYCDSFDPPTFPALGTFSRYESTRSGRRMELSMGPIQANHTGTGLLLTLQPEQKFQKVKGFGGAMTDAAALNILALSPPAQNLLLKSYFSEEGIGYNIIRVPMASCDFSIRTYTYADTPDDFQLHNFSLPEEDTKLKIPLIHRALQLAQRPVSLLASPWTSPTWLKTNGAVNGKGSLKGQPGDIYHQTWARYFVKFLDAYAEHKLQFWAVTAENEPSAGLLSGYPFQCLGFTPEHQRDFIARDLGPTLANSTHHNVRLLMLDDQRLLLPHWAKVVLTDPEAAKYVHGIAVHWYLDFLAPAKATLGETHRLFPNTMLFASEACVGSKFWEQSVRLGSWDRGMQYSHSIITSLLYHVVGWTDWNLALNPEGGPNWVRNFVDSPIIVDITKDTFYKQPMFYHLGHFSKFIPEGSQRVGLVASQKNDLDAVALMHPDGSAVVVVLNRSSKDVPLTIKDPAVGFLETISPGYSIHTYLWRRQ
In short: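 Spleen homogenate (27 μg final) in pH 5 citrate/phosphate buffer with KCl, NaCl, MgCl₂ and 0.01% Tween-20. Compound was titrated 0.5 nM to 58 μM and preincubated 5 min at room temperature. Reaction used 1 mM 4MU-Glc for 30−45 min at 37 °C and was stopped with NaOH/glycine pH 10. Read-out was fluorescence at Ex 365/Em 440 nm. AC₅₀ is the average of N = 2.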

[3] = Activation of alpha-galactosidase using 4-MU-alpha-galactose as substrate

Compound | Activity [1] | Activity [2] | Activity [3]
Cc1cc(C)n2ncc(C(=O)Nc3ccccc3)c2n1 | inactive | 8.19 µM | inactive
Cc1cc(C)n2ncc(C(=O)NCC(C)C)c2n1 | inactive | 32.6 µM | inactive
Cc1cccc(NC(=O)c2cnn3c(C)cc(C)nc23)c1 | inactive | 6.51 µM | inactive
COc1ccc(NC(=O)c2cnn3c(-c4ccccc4)cc(C)nc23)cc1 | inactive | inactive | inactive
Cc1cc(-c2ccccc2)nc2c(C(=O)Nc3ccc4c(c3)CCC4)cnn12 | inactive | 8.19 µM | inactive
Cc1cc(-c2ccccc2)n2ncc(C(=O)Nc3ccccc3Sc3ccccc3)c2n1 | inactive | inactive | inactive
Cc1ccc(NC(=O)c2cnn3c(C)cc(C)nc23)cc1 | inactive | 1.63 µM | inactive
CCc1ccc(NC(=O)c2cnn3c(C(F)F)cc(C4CC4)nc23)cc1 | inactive |  | inactive
Cc1ccc(NC(=O)c2cnn3c(C)cc(C)nc23)c(C)c1 | inactive | 13 µM | inactive
CC(=O)Nc1ccc(NC(=O)c2cnn3c(C)cc(C)nc23)cc1 | inactive | inactive | inactive
O=C(Nc1ccc2c(c1)CCC2)c1cnn2c(C(F)F)cc(C3CC3)nc12 | inactive |  | inactive
CNC(=O)c1cnn2c(C)cc(C)nc12 | inactive | inactive | inactive
O=C(NC1CCCCC1)c1cnn2c(C(F)F)cc(C3CC3)nc12 | inactive |  | inactive
Cc1cc(C)n2ncc(C(=O)Nc3ccc(S(C)(=O)=O)cc3)c2n1 | inactive | inactive | inactive
CC(=O)c1ccc(NC(=O)c2cnn3c(C)cc(C)nc23)cc1 | inactive | 163 µM | inactive
CCc1ccc(NC(=O)c2cnn3c(C)cc(-c4ccccc4)nc23)cc1 | inactive | 12.9 µM | inactive
Cc1cc(C)n2ncc(C(=O)NC(C)C)c2n1 | inactive | inactive | inactive
Cc1cc(C)n2ncc(C(=O)Nc3ccc(C(C)(C)C)cc3)c2n1 | inactive | 2.31 µM | inactive
Cc1cc(C)n2ncc(C(=O)Nc3ccc(C#N)cc3)c2n1 | inactive | 20.6 µM | inactive
O=C(Nc1ccccc1Sc1ccccc1)c1cnn2c(C(F)(F)F)cc(C3CC3)nc12 | inactive |  | inactive
Cc1cc(C)n2ncc(C(=O)Nc3cccc(C(F)(F)F)c3)c2n1 | inactive | 41.1 µM | inactive
CC(=O)c1cccc(NC(=O)c2cnn3c(C)cc(C)nc23)c1 | inactive | 32.6 µM | inactive
Cc1cc(C)n2ncc(C(=O)Nc3ccc(C)c(C)c3)c2n1 | inactive | 1.46 µM | inactive
COc1ccc(NC(=O)c2cnn3c(C)cc(C)nc23)cc1 | inactive | 8.19 µM | inactive

Compound | Activity [1] | Activity [2] | Activity [3]
COc1cc(NC(=O)c2cnn3c(C)cc(C)nc23)cc(OC)c1OC | inactive | inactive | inactive
Cc1cc(C)n2ncc(C(=O)N[C@H]3CC[C@H](C(C)(C)C)CC3)c2n1 | inactive | 4.11 µM | inactive
Cc1cc(C)n2ncc(C(=O)Nc3cc(Cl)cc(Cl)c3)c2n1 | inactive | 25.9 µM | inactive
Cc1cc(C)n2ncc(C(=O)Nc3ccccc3C)c2n1 | inactive | 16.3 µM | inactive
Cc1cc(C)n2ncc(C(=O)Nc3ccc4c(c3)OCCO4)c2n1 | inactive | 10.3 µM | inactive
Cc1cc(C)n2ncc(C(=O)N[C@H]3CC[C@@H](C(C)(C)C)CC3)c2n1 | inactive | 25.9 µM | inactive
Cc1cc(C)n2ncc(C(=O)Nc3ccc4c(c3)CCC4)c2n1 | inactive | 2.59 µM | inactive
Cc1cc(-c2ccccc2)nc2c(C(=O)Nc3ccc(Cl)c(Cl)c3)cnn12 | inactive |  | inactive
COc1ccc(NC(=O)c2cnn3c(C)cc(C)nc23)cc1Cl | inactive | 2.06 µM | inactive
Cc1ccc(NC(=O)c2cnn3c(-c4ccccc4)cc(C)nc23)cc1 | inactive | inactive | inactive
Cc1cc(C)n2ncc(C(=O)Nc3ccncc3)c2n1 | inactive | inactive | inactive
Cc1cc(C)n2ncc(C(=O)NC3CCCCC3)c2n1 | inactive | 10.3 µM | inactive
Cc1cc(C)n2ncc(C(=O)NCc3ccccc3)c2n1 | inactive | 51.7 µM | inactive
Cc1cc(C)n2ncc(C(=O)Nc3cccc(C#N)c3)c2n1 | inactive | inactive | inactive
Cc1cc(-c2ccccc2)n2ncc(C(=O)Nc3ccc(Cl)c(Cl)c3)c2n1 | inactive | inactive | inactive
Cc1cc(C)n2ncc(C(=O)NCc3ccco3)c2n1 | inactive | 51.7 µM | inactive
COc1ccc(NC(=O)c2cnn3c(C)cc(C)nc23)cc1F | inactive | 1.46 µM | inactive
COc1ccc(NC(=O)c2cnn3c(C)cc(C)nc23)cc1OC | inactive | inactive | inactive
Cc1cc(C)n2ncc(C(=O)Nc3ccccc3Sc3ccccc3)c2n1 | inactive | 18.3 µM | inactive
CC(=O)Nc1cccc(NC(=O)c2cnn3c(C)cc(C)nc23)c1 | inactive | inactive | inactive
Cc1cc(C)n2ncc(C(=O)Nc3ccc4c(c3)OCO4)c2n1 | inactive | 6.51 µM | inactive
CCc1ccc(NC(=O)c2cnn3c(C)cc(C)nc23)cc1 | inactive | 3.26 µM | inactive
Cc1cc(C)n2ncc(C(=O)N3CCCC3)c2n1 | inactive | inactive | inactive
